As a reminder, the logP is a log measure of how a compound divides between an organic and an aqueous phase. A higher logP goes with higher lipophilicity. Broadly, the ED50 is the dose that gives a 50% effect, or the effect in half of the subjects. Read a high ED50 as weaker potency. What is called IC50 is the point on the concentration scale where inhibition reaches its midpoint. Read a high IC50 as weaker potency in that assay. Broadly, the logD is lipophilicity at a set pH, counting ionised and neutral species. A low value points to lower lipophilicity. As a reminder, the inhibition is the drop in the measured response relative to a control, in per cent. A higher inhibition goes with strong suppression.

The species entered for one data set is Mus musculus. Put plainly: Testing for ataxia was done by using an inverted screen technique. The data set is classed as functional. The gist of the method:
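Inverted-screen test in CF-1 mice (22-28 g), scored 5 min after retrobulbar test agent in 0.9% saline (5 mL/kg), immediately before NMDA injection.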

Data set [1] is described as follows: Partition coefficient (logP) (HPLC). The data set is classed as physicochemical. As to conditions: octanol/water.
Data set [2] has as its target T1, Glutamate NMDA receptor (Rattus norvegicus) (UniProt P35439+Q00959+Q00960+Q00961+Q62645+Q8VHN2+Q9R1M7). Description: Evaluated in vivo for its NMDA antagonist activity by the inhibition of NMDA-induced lethality in mice. The class given is functional, organism-based. As to conditions: Mus musculus; target entry is the homologue from another species. In a few lines: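 CF-1 mice, 22-28 g. Test agent or vehicle (0.9% saline, 5 mL/kg) was given by retrobulbar injection 5 min before a 25 mg/kg NMDA bolus given retrobulbar in the other eye. Endpoint was prevention of lethality.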

In data set [3] the target is Glutamate NMDA receptor. Put plainly: Ability to inhibit glutamate induced accumulation of [45 [Ca2+]] in cultured rat cortical neurons. The data set is classed as functional. The gist of the method: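 Fetal rat cortical hemisphere dissociated cultures used on day 14-16 after plating. Medium was serum- and Mg-free HBSS with 1.4 mM CaCl2, pH 7.4 (35 mM bicarbonate), 37 °C, 5% CO2. Cells were exposed 30 min to 100 μM L-glutamate (final) plus [45Ca2+] (2 μCi/mL) ± test agent, washed with saline, lysed, and counted. Baseline was subtracted.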

In data set [4] the target is Glutamate NMDA receptor. Description: Binding affinity towards PCP site of the NMDA receptor was measured by displacement of […] in […]. The class given is tissue-based, Brain.
A short description of data set [5]: Partition coefficient was measured using a standard shake flask (SF) method at pH 7.4. The class given is physicochemical. As to conditions: octanol/water. The gist of the method:
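Shake-flask partitioning at pH 7.4.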

Data set [6] has as its target T1, Glutamate NMDA receptor (Rattus norvegicus). Put plainly: Percent inhibition at PCP site of NMDA receptor complex was measured by displacement of […] in whole rat brain homogenate at 10 E-7 M. The class given is tissue-based. The gist of the method: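 [3H]TCP displacement from rat brain membrane preparation (cortical membranes in the methods; whole-brain homogenate in the assay description), following a previously published procedure.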
(In general: Loss of bound radioactivity is the signal in a displacement assay; it reports binding, not function.)

The structures appear in SMILES notation.

On to `CNC12CCCCC1CCc1ccccc12` (stereo not drawn), for which the Ataxia in the data set filed under Mus musculus stood at 0.44 mg/kg. This compound came in with a logP in data set [1] of 3.25. The compound also registered an ED50 in data set [2] of 0.54 mg/kg. Further, the IC50 was determined as 310 nM on Glutamate NMDA receptor [3] and 14.7 nM at Glutamate NMDA receptor [4].
Consider `CC1CC2CCCCC2(N)c2ccccc21` (stereo not drawn), for which the logD in data set [5] came to 1.61. The compound also gave a logP in data set [1] of 3.59. For the same compound, on Glutamate NMDA receptor [4], the IC50 was found to be 508 nM.
As to `NCC1CCC2(N)c3ccccc3CCC2C1` (stereo not drawn), in data set [6], the inhibition came out at 1%.
In the case of `CN[C@@]12CCCCC1CCc1ccccc12` (stereo partly drawn), the Ataxia in the data set filed under Mus musculus was 1 mg/kg. The compound also registered an ED50 in data set [2] of 0.97 mg/kg. Moreover, the IC50 stood at 810 nM on Glutamate NMDA receptor [3] and 41.5 nM at Glutamate NMDA receptor [4].
Compound `CN[C@]12CCCCC1CSc1ccccc12` (stereo partly drawn) gave a 50% inhibitory concentration (IC50) at Glutamate NMDA receptor [4] of 30 nM.
The compound `NC12CC=CCC1CCc1ccccc12` (stereo not drawn) came in with an Ataxia in the data set filed under Mus musculus of under 1 mg/kg. Further, the logP in data set [1] is 2.75. The same compound showed an ED50 in data set [2] of 4.2 mg/kg. The concentration for half-maximal inhibition (IC50) against Glutamate NMDA receptor [3] was 2350 nM; on Glutamate NMDA receptor [4] it was 87.5 nM.
In turn, `CN(C)C12CCCCC1CCc1ccccc12` (stereo not drawn) registered an Ataxia in the data set listed under Mus musculus of under 0.3 mg/kg. In data set [2], this compound displayed a median effective dose (ED50) of 1.6 mg/kg. For the same compound, the IC50 stood at 1630 nM against Glutamate NMDA receptor [3] and 21 nM on Glutamate NMDA receptor [4].
Compound `CNC12CCC(CN)CC1CCc1ccccc12` (stereo not drawn) returned a log partition coefficient (logP) in data set [1] of 2. In addition, in data set [6], the inhibition is 8%.
In turn, `CN[C@@]12CCCCC1CSc1ccccc12` (stereo partly drawn) showed an IC50 at Glutamate NMDA receptor [4] of 199 nM.
As for `CNC1c2ccccc2CCC12CCCC2` (stereo not drawn), the inhibition in data set [6] worked out at 8%.
In turn, `NC12CC=CCC1CCc1ccc(O)cc12` (stereo not drawn) showed an Ataxia in the data set filed under Mus musculus of 1.5 mg/kg. In data set [2], this compound came in with an ED50 of 4.6 mg/kg. Moreover, the IC50 was found to be 1600 nM on Glutamate NMDA receptor [3] and 28 nM at Glutamate NMDA receptor [4].
For the compound `CNC1(C)c2ccccc2CCC12CCCC2` (stereo not drawn), the inhibition in data set [6] was determined as 5%.
Turning to `NC12CC=CCC1CSc1ccccc12` (stereo not drawn), the IC50 came to 1700 nM on Glutamate NMDA receptor [3] and 101 nM at Glutamate NMDA receptor [4].
`CNC12CC=CCC1CCc1ccc(OC)cc12` (stereo not drawn) returned an Ataxia in the data set filed under Mus musculus of 1 mg/kg. In data set [2], this compound had an ED50 of 4.1 mg/kg. For the same compound, the half-inhibitory concentration (IC50) amounted to 410 nM on Glutamate NMDA receptor [3] and 21 nM on Glutamate NMDA receptor [4].
Compound `CNC12CCCCC1CC(C)(C)c1ccccc12` (stereo not drawn) returned an IC50 at Glutamate NMDA receptor [4] of 20800 nM.
In the case of `CC1CC2CC=CCC2(N)c2ccccc21` (stereo not drawn), the logD in data set [5] was 1.89. In data set [1], the logP came out at 3.4. Further, on Glutamate NMDA receptor [4], the IC50 came to 2460 nM.
Compound `COc1ccc2c(c1)C1(N)CCCCC1CC2` (stereo not drawn) registered an Ataxia in the data set filed under Mus musculus of 1.3 mg/kg. The compound further had an ED50 in data set [2] of 1.2 mg/kg. Besides, the IC50 against Glutamate NMDA receptor [3] is 440 nM; at Glutamate NMDA receptor [4] it was 18 nM.
`NC1c2ccccc2CCC12CCCC2` (stereo not drawn): the inhibition in data set [6] was 8%.
With `CC1(N)c2ccccc2CCC12CCCC2` (stereo not drawn), in data set [6], the inhibition was 5%.
Turning to `CNC12CC=CCC1CCc1ccccc12` (stereo not drawn), the Ataxia in the data set listed under Mus musculus was 0.6 mg/kg. Moreover, the logP in data set [1] is 3.07. The compound further gave an ED50 in data set [2] of 1.8 mg/kg. The IC50 on Glutamate NMDA receptor [3] turned out to be 400 nM; on Glutamate NMDA receptor [4], 27.3 nM.
`CNC12CCCCC1CC(O)c1ccccc12` (stereo not drawn): in data set [5], the logD was found to be 0.73. In data set [1], this compound showed a logP of 1.84. At Glutamate NMDA receptor [4], the IC50 is 1490 nM.
In data set [5], `CNC1(c2ccccc2Cl)CCCCC1=O` (stereo not drawn) [KETAMINE] showed a logD of 2.18. This compound also returned an Ataxia in the data set listed under Mus musculus of 10 mg/kg. Besides, the ED50 in data set [2] was found to be 6 mg/kg. Also, the IC50 at Glutamate NMDA receptor [3] worked out at 8860 nM.
`CNC12CCCCC1CC(C)c1ccccc12` (stereo not drawn) gave a half-inhibitory concentration (IC50) at Glutamate NMDA receptor [4] of 317 nM.
Compound `NC12CCCCC1CCc1ccccc12` (single isomer, unassigned; form 1) came in with an Ataxia in the data set listed under Mus musculus of under 0.3 mg/kg. Besides, the IC50 against Glutamate NMDA receptor [3] is 480 nM; on Glutamate NMDA receptor [4], 11.3 nM.
`c1ccc(C2(N3CCCCC3)CCCCC2)cc1` [PHENCYCLIDINE] registered an Ataxia in the data set listed under Mus musculus of 1 mg/kg. This compound gave an ED50 in data set [2] of 0.55 mg/kg. Also, at Glutamate NMDA receptor [3], inhibition was half-maximal at 200 nM (IC50).
Turning to `NC12CCCCC1CCc1ccccc12` (stereo not drawn), the Ataxia in the data set filed under Mus musculus was 0.55 mg/kg. The compound also registered a logP in data set [1] of 2.92. Besides, the values for the IC50 at Glutamate NMDA receptor [3] and at Glutamate NMDA receptor [4] were 370 nM and 25.4 nM, respectively.
In turn, `CN[C@]12CCCCC1CCc1ccccc12` (stereo partly drawn) displayed an Ataxia in the data set filed under Mus musculus of 0.18 mg/kg. This compound returned an ED50 in data set [2] of 0.39 mg/kg. Besides, the half-maximal inhibitory concentration (IC50) against Glutamate NMDA receptor [3] is 180 nM; at Glutamate NMDA receptor [4], 7.47 nM.
On Glutamate NMDA receptor [4], `NC12CC=CCC1COc1ccccc12` (stereo not drawn) showed an IC50 of 399 nM.
Turning to `CNC12CCCCC1CSc1ccccc12` (stereo not drawn), the logD in data set [5] amounted to 1.54. For the same compound, in the data set listed under Mus musculus, the Ataxia amounted to 1.5 mg/kg. This compound showed a logP in data set [1] of 3.88. Besides, the ED50 in data set [2] turned out to be 0.7 mg/kg. Further, the IC50 came out at 710 nM at Glutamate NMDA receptor [3] and 62 nM on Glutamate NMDA receptor [4].
For the compound `NC12CCCCC1CCc1sccc12` (stereo not drawn), the logD in data set [5] is 0.66. Besides, the Ataxia in the data set filed under Mus musculus worked out at 3 mg/kg. In addition, the logP in data set [1] stood at 3.02. For the same compound, in data set [2], the ED50 stood at 0.97 mg/kg. Besides, the IC50 against Glutamate NMDA receptor [3] turned out to be 1570 nM; on Glutamate NMDA receptor [4], 43 nM.

For the origin of these results see ChEMBL document CHEMBL1126730, “Synthesis and pharmacological evaluation of 4a-phenanthrenamine derivatives acting at the phencyclidine binding site of the N-methyl-D-aspartate receptor complex” (J Med Chem, 1993).
